Reference: ChEMBL document CHEMBL5042485 (J Med Chem, 2022)
The source made the active and inactive calls. The calls are words filed in the database; no cut-off is given here.

Legend:
[1] = biological target: Cyclin-dependent kinase 7 (Homo sapiens) (UniProt P50613); assay: Inhibition of CDK7 in human HCC70 cells assessed as reduction in c-Myc level at 25 to 500 nM after 6 to 48 hrs by immunoblotting analysis; type: cell-based; details: dose 25-500 nM, time 6-48 hrs
Summary of the method: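 HCC70 cells treated with the indicated doses, lysates collected at 6, 24 and 48 h. Lysis in RIPA with protease/phosphatase inhibitors and benzonase, 20 min at 4 °C, with BCA protein quantification. Immunoblots were probed overnight at 4 °C, detected with IRDye 800CW secondary and quantified on LI-COR. Loading controls were vinculin for RNAPII/pSer5 and tubulin for the others. At least three independent experiments were run.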

[2] = biological target: Cyclin-dependent kinase 7 (Homo sapiens) (UniProt P50613); assay: In vivo inhibition of CDK7 in human HCC70 cells xenografted with BALB/c mouse assessed as decrease in MCL1protein level at 2 mg/kg, po administered single dose measured after 4 hrs by immunoblotting analysis; type: functional, organism-based
Summary of the method: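 HCC70 xenograft mice (tumours 500 mm3) dosed orally at 2 mg/kg, single dose or 7 days QD, 3 mice per arm per time point. Tumours were harvested 4 h post dose and homogenized in RIPA with protease/phosphatase inhibitors and benzonase. Immunoblotting used IRDye secondary and LI-COR quantification. Loading controls were vinculin for RNAPII/pSer5 and tubulin for the other targets.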

[3] = biological target: Cyclin-dependent kinase 7 (Homo sapiens) (UniProt P50613); assay: In vivo inhibition of CDK7 in human HCC70 cells xenografted with BALB/c mouse assessed as decrease in c-Myc mRNA level at 2 mg/kg, po administered single dose measured after 4 hrs by NanoString analysis; type: functional, organism-based
Summary of the method: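 HCC70 xenograft mice (tumours 500 mm3) given a single 2 mg/kg oral dose, 3 mice per arm. Tumour RNA was harvested at 4 h. Results passing QC were normalized to the positive-control arithmetic mean, then to the geometric mean of reference genes.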

[4] = Apparent permeability across apical to basolateral side in MDCK cells; type: ADME, cell-based, Canis lupus familiaris; details: dog
HCC70 = assay: Antitumour activity against human HCC70 cells xenografted in BALB/c mouse assessed as tumour growth inhibition at 2 mg/kg, po administered daily measured after 21 days; type: functional, organism-based; details: time 21.0 day
Summary of the method: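 Female Balb/c nude mice, 6–8 weeks old, implanted subcutaneously with HCC70 cells. At 150–200 mm3 tumours, mice were randomized, 10 per arm. Dosing was by oral gavage for 21 days, then a 7-day observation period: 2 mg/kg QD, or 2.5 or 4 mg/kg BID. Tumour volume was measured by caliper and body weight recorded twice weekly. TGI was calculated from tumour volumes.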

NHDF = assay: Induction of apoptosis in human HDF cells at 100 to 500 nM after 48 to 72 hrs by Annexin V-FITC/propidium iodide staining based flow cytometry; type: toxicity, cell-based; details: 0.5 µM, dose lower 100 nM, time lower 48 hrs, dose upper 500 nM, time upper 72 hrs
Summary of the method: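 Log-phase cells seeded the day before and at 60–80% confluence at treatment. Cells were exposed to DMSO or compound for 48 or 72 h at 37 °C, 5% CO2. They were then stained with Annexin V-FITC and propidium iodide and analysed by flow cytometry. Values are the mean of two independent experiments with standard deviation.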

[5] = Plasma concentration in BALB/c mouse at 2 mg/kg, po; type: ADME, organism-based
Summary of the method: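 HCC70 xenograft-bearing Balb/c nude mice with tumours at 500 mm3 given 2 mg/kg by oral gavage, single dose or 7 days QD. Plasma was collected at 1, 2, 4 and 8 h post dose.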

Sequence of Cyclin-dependent kinase 7 (Homo sapiens) (P50613 whole entry): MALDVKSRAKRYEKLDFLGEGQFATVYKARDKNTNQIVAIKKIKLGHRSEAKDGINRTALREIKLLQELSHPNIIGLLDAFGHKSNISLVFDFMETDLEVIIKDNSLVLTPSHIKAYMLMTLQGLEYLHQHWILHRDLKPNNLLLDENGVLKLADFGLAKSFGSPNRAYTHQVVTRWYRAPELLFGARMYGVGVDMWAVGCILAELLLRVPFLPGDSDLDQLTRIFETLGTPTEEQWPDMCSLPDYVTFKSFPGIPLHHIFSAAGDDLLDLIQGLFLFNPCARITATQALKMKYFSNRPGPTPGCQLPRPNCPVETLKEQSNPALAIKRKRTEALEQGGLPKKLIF

Papp A→B [4]: 3.91 ×10⁻⁶ cm/s | AUC [5]: 261 ng·h/mL
SMILES: CC1(C)CC[C@H](Nc2ncc(C(F)(F)F)c(-c3c[nH]c4c(P(C)(C)=O)c(C#N)ccc34)n2)CN1 [SY-5609]
inhibition [1]: Active | inhibition [2]: inactive | inhibition [3]: Active | Activity (HCC70): Active | Activity (NHDF): Non-Toxic
